Laboratory results published in the EternaBench riboswitch data.

System: MS2 coat protein
Test: apparent Kd, MS2 coat protein; higher = weaker binding; RNA-MaP array; FMN 200 µM where present
How it was run: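 Each design was made on Illumina sequencing-chip clusters by stalled E. coli RNA polymerase and titrated with SNAP-549-labelled MS2 coat protein from 0.7 or 1.5 nM, doubling to 3 µM, in the absence and then the presence of constant ligand. The buffer was 100 mM Tris-HCl pH 7.5, 80 mM KCl, 4 mM MgCl2, BSA, DTT, yeast tRNA and Tween-20. The apparent Kd is the median of filtered per-cluster fits of binding curves, with green signal normalised to red-channel RNA signal and control-cluster median Fmax.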

[1] = designed as: OFF switch for flavin mononucleotide, no ligand
[2] = ligand present: flavin mononucleotide, designed as: OFF switch for flavin mononucleotide
[3] = designed as: ON switch for flavin mononucleotide, no ligand
[4] = ligand present: flavin mononucleotide, designed as: ON switch for flavin mononucleotide

Sequence | apparent Kd [1] [nM] | apparent Kd [2] [nM] | apparent Kd [3] [nM] | apparent Kd [4] [nM]
GCUGCGCGAGGAUAUGCGGUUUGUGCUUUGGCCCGUGGCGUACAUGAGGAUCACCCAUGUAGAAGGCGUGUGGG | 21.4 | 21.7 | – | –
CGACCCUGAACGAAAUCAUGCAGUCAGGAUAUACAUGAGGAUCACCCAUGUGCGUACCAACUCGUGUAGAAGGGACUUUCAGGA | 15.6 | 32.3 | – | –
CGACAUUACACAGGAUAUCCUCGACUUUGUCGAGGAGAAGGGUGUAAACAUGAGGAUCACCCAUGUAUAAUGUCGAAAUAUAAU | – | – | 221 | 28.9
AGUAAGAUGCAGAAGGUGUCAGCGAGAGCUGCACAUGAGGAUCACCCAUGUUGUCGGUGACGACGCAAGGAUAUGCAUCUUACA | – | – | 89.2 | 15.8
GUGUAGUGAGGAUAUACAUGAGGAUCACCCAUGUGAAUAAGAUAGAAUAAGAUAAAGUGUAGAAGGUAUAGUGU | 53.2 | 35.3 | – | –
AAACACGGACAUGAGGAUCACCCAUGUGGCGAUAGCCUUGGGAGAAGGUAUAAAUAAAAUAAUAAUUAGGAUAUUCAUACCGUG | – | – | 275 | 108
AAGUAGAUCCGAGGAUAUACAAGGCGGAAACGCUACAUGAGGAUCACCCAUGUAGAAGGCGGAUCUACAGGUACUAAAGUACCA | 5.84 | 10.5 | – | –
GCCAUGCUGGUGACGGAUAACACAUGAGGAUCACCCAUGUACAGAAGGCGGAAUUAGCGUAGGACCGAGGAUAUGUACGUGAGG | 89.5 | 26.4 | – | –
GUCAGCUCGUGAGGAUAUACAUGUGCUGGAAACAGCAUUAUAUUUUUCACAUGAGGAUCACCCAUGUAGAAGGCACGAGCUGAU | 16.3 | 27 | – | –
GUACUGUAGUGAGGAUAUACGAGUUCGAUAGAACGGCGAUCCAUAUAUACAUGAGGAUCACCCAUGUAGAAGGCACUUCAGUAC | 7.69 | 100 | – | –
AUCUACCUAGGAUAUACAUGAGGAUCACCCAUGUACAGUUUCAUCUAGGGAUACUCACGUAGAAGGAGGUAGAU | 36.6 | 21.5 | – | –
GGUUGGCGAGGAUAUACAUGAGGAUCACCCAUGUGGUCCUGUGGCUGGUCAAACCUUUGUAGAAGGCGCGGGUC | 236 | 228 | – | –
UCACGGUAUGUAGGAUAUGCAUAGCAUUGCUAUGCAGAAGGACAUGAGGAUCACCCAUGUAUGUAUUCCAUACUAAUCCCGUGC | 6.01 | 6.03 | – | –
UAUUAGCUAGGAUAUACAUGAGGAUCACCCAUGUCACGGGUCAACUUGUCCUAUGCGUGUAGAAGGAGCGACCC | 17.7 | 21.7 | – | –
GUUUCUAUAUGUUUUAUUUAACAGUCAGAAGGUGAUACUACGACAUGAGGAUCACCCAUGUAAUUCAAGGAUAUGAACUUAAUC | – | – | 1060 | 517
UUGCCUGCGUGUCGCCGGUUUGGACAGGAUAUCCACAUGAGGAUCACCCAUGUCUAACAAAAUACGGAGAAGGGUCCUAGCGGU | – | – | 39 | 6.55
CGAUAAAGCUGAGGAUAUGAGAAUAGAAAGAAAUCAGAAGGCAGACAUGAGGAUCACCCAUGUGAGUUCUCGAGAUUACAUGGU | 250 | 529 | – | –
CGCUACACCCAGAAGGACAUGAGGAUCACCCAUGUAGGAUAUGGGAGACACAGUCCCAUGUAGAGAAACUACGCUAGUGUAGCG | – | – | 200 | 81.4
CGGGUCUGAGGAUAUCCAUCUUCAUACAUGAGGAUCACCCAUGUUUACCCUUGGGUUCCUGGAGAAGGCAGUUUUC | 166 | 162 | – | –
UCCUCGAUGUAGAAGGCCGCGUCCGGCUCACGCGGAGGAUAUACAUGAGGAUCACCCAUGUGUUUGUGGCUAAUAUGGUACGAA | 159 | 18.2 | – | –
GGAUUACAAAUUUAUUUAAUACGAACAUGAGGAUCACCCAUGUAGGAUAUGCUAGUUAAGUAAUAGCAGAAGGACAUGUGCCUU | 10.8 | 30.6 | – | –

Sequence | apparent Kd [1] [nM] | apparent Kd [2] [nM] | apparent Kd [3] [nM] | apparent Kd [4] [nM]
GCCUCAGAAUUAAUUGUGAGAGGCAGAAGGCUAUAUCUCGUGGUAAACAUGAGGAUCACCCAUGUAGAGGAUAUGCUAUUACAG | 8.25 | 9.99 | – | –
UUUAUUAGUUAGAAGGCUUGAUGAAUUACAAUGGACAUGAGGAUCACCCAUGUGUAUUCAUGUUAAGAGGAUAUAGUCAUAUAU | – | – | 30.2 | 20.2
CCUCUACAUGAGGAUCACCCAUGUGAGGAUAUAUGCCCAUUACGCCAAGGGCGUGAUGAUAGAAGGCACAGGGU | 22.4 | 71.1 | – | –
GGACGUCACAUCUACAUGAGGAUCACCCAUGUCAAAAGACAUGAGGAUAUGCAUCCUAAUUGGAUGCAGAAGGCAUGGACGUCC | – | – | 1200 | 70.2
AGUUGAAAUACAGGAUAUAUAUUAUUUUUAUUUAUAGAAGGGUAAUCACAUGAGGAUCACCCAUGUAUAUACGAGGAAGAAGAG | – | – | 292 | 263
UCUCAGUGAGGAUAUGCCAGGGACUAAUUCGUCCACCCGUCGCAGAAGGCACAUGAGGAUCACCCAUGUGGAUG | 109 | 54.5 | – | –
GGUACCAUCACAGGAUAUGCUUUUCUUUGGGAAGCAGAAGGGUGUAACAUGAGGAUCACCCAUGUGGUGCCAGGGCGCGAGCCC | – | – | 205 | 15.4
UCACUUCGUGAGGAUAUGCAAGGACUAUGACUGGUAGAAGGCACGACAUGAGGAUCACCCAUGUCUGUGGGUCC | 17 | 18.3 | – | –
GGUAUACUGCAGGAUAUUAGCUGAGAUAUCCGCUGAGAAGGGCAGACAUGAGGAUCACCCAUGUACCGAGUAGU | 31.9 | 18.8 | – | –
UGUCCAUAGCAGAAGGACAUGAAUAACCAUGAAAACAUGAGGAUCACCCAUGUAGGAUAUGCUAUGGACUAAGAGCGAAAGCUC | 15 | 175 | – | –
CAGUACUGAGGAUAUACAUGAGGAUCACCCAUGUGUUCCUGCUAGGAAACUAGCAAAAGUAGAAGGCAGUACUG | 25.2 | 532 | – | –
AGGAGUAAAGGGAAUAACAUGAGGAUCACCCAUGUAUGGGAGAGAAGGCAUAUCGGAGGACGAUAUGAGGAUAUUUAAACUCUA | – | – | 62.6 | 18.7
CAGAAUUGAGGAUAUGAUCAAUUUAACAUGAGGAUCACCCAUGUAUGGGAAUGAUUCUGAUCAGAAGGCGAUUCUU | 1290 | 910 | – | –
AUAUUUAUUUAGAAGGACAUGAGGAUCACCCAUGUCGCUGGGCGCGGGAAACCGUGCCCGGCCAUGUAGGAUAUAGGUAGAUAU | 14.2 | 12.2 | – | –
AAAACAUGAGGAUCACCCAUGUAAAGAUCGGUUAAUUAAAGUGAGGAUAUACAAAAUUUUAUAUAGUAGAAGGCACUGGGUACA | – | – | 30.2 | 33.4
UUUGUUUUGGUAGGAUAUACUUUUAUUUUCUCUUUCCUUACAUGAGGAUCACCCAUGUUUACAUUGUAGAAGGACCACUUUGUU | 20.8 | 18.8 | – | –
GAAGCACGCAUUAACAUGAGGAUCACCCAUGUCAAAAGACGUGAGGAUAUGGAUCUGAAGAAGAUCCAGAAGGCACCGUGCUAA | – | – | 8.41 | 5.3
CGAACUCCGUAGAAGGGUGACAUGAGGAUCACCCAUGUGCGAGCGGAGGGAGUCAGCGGCUCGCCACAGGAUAUACGGAGCACG | – | – | 49.4 | 107
UGGUACUAGGGAGGAUAUGGGAAGAUACAUGAGGAUCACCCAUGUUUAAGAAUGCCGAGAGGCAACUAGAAGGCCCUAGUACAU | – | – | 537 | 18.7
CCUGCCAGGACAGGAUAUCUGAGCUGGGACAUGUCUUUUAAGGACAUGAGGAUCACCCAUGUUCAAGAGAAGGGUCAAGGGCGU | 401 | 210 | – | –
UUUUAACAUGAGGAUCACCCAUGUGAGGAUAUCGAAAUUUAUAUUAAUAUUAUUAUAACGAGAAGGCACAUUUU | 66.5 | 82.9 | – | –
